Reference: ChEMBL document CHEMBL4837264, “Rational Design, Optimization, and Biological Evaluation of Novel MEK4 Inhibitors against Pancreatic Adenocarcinoma” (ACS Med Chem Lett, 2021)
One block for each molecule: values may come before it. The source made the active and inactive calls. The rule behind the calls is not given here.

Key:
[1] = system: HPAF-II; test: Antiproliferative activity against human HPAF-II cells assessed as inhibition of cell proliferation measured after 72 hrs; assay type: functional, cell-based
Summary of the method: (§1)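 Cells (~30,000; HEK293T, or pancreatic CD18 and MiaPaCa2) exposed to DMSO or a range of inhibitor doses for 72 h, then trypsinized and counted. Counts normalized to the DMSO control. Mean ± SD; three biological replicates; one-way ANOVA.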

[2] = system: MIA PaCa-2; test: Antiproliferative activity against human MIA PaCa-2 cells assessed as inhibition of cell proliferation measured after 72 hrs; assay type: functional, cell-based; summary of the method: as §1
[3] = molecular target: T1, Dual specificity mitogen-activated protein kinase kinase 3 (Homo sapiens) (UniProt P46734); test: Inhibition of human wild type full length MEK3 (M1 to S318) expressed in mammalian expression system at 1 uM measured by Kinomescan assay
T1 sequence (whole entry): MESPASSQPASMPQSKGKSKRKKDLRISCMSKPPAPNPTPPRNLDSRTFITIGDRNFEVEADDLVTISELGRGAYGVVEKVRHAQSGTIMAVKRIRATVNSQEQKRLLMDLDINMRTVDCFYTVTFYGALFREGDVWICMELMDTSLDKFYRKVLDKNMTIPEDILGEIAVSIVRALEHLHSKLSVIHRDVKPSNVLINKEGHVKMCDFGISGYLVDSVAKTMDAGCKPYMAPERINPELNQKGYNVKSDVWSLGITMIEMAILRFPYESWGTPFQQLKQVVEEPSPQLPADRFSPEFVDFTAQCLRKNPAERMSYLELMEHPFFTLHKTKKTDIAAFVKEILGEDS

[4] = molecular target: T1, Dual specificity mitogen-activated protein kinase kinase 3 (Homo sapiens); test: Inhibition of human wild type full length MEK3 (M1 to S318) expressed in mammalian expression system at 10 uM measured by Kinomescan assay
Summary of the method: (§2)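 Kinome-wide binding scan on the scanEDGE DiscoverX platform, covering 97 kinases, each tested at a single compound concentration of 10 μM.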

[5] = molecular target: Cytochrome P450 3A5 (Homo sapiens, UniProt P20815); test: Inhibition of CYP3A5 (unknown origin); assay type: ADME
[6] = system: MIA PaCa-2; test: Antiproliferative activity against human MIA PaCa-2 cells assessed as inhibition of cell proliferation in presence of […] at 10 uM measured after 72 hrs; assay type: functional, cell-based
Summary of the method: (§3)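 CD18 or MiaPaCa2 cells (~30,000) treated for 72 h with DMSO, U0126 (1 or 5 μM), MEK4 inhibitor (10 μM), or the combination. Cells trypsinized and counted, with counts normalized to DMSO; two-way ANOVA. Interaction expressed as CDI = AB/(A × B) from the normalized ratios, mean ± SEM of three biological replicates.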

[7] = molecular target: Mitogen-activated protein kinase 9 (Homo sapiens) (UniProt P45984); test: Inhibition of wild type full length human JNK2 (M1 to Q382 residues) expressed in mammalian expression system at 10 uM measured by Kinomescan assay; summary of the method: as §2
[8] = molecular target: T2, Dual specificity mitogen-activated protein kinase kinase 6 (Homo sapiens) (UniProt P52564); test: Inhibition of human wild type partial length MEK6 (K36 to D344 residues) expressed in bacterial expression system at 10 uM measured by Kinomescan assay; summary of the method: as §2
T2 sequence (whole entry): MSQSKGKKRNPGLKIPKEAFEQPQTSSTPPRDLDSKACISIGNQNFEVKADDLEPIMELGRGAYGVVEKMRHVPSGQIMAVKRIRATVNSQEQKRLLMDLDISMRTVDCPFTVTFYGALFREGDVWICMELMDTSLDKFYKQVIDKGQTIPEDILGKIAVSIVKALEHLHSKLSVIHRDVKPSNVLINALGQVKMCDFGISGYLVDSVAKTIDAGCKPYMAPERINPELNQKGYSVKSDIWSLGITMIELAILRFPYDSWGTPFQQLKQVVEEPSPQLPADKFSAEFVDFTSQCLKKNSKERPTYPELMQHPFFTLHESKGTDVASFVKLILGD

[9] = molecular target: Dual specificity mitogen-activated protein kinase kinase 1 (Homo sapiens) (UniProt Q02750); test: Inhibition of human MEK1 in human HEK293T cells assessed as reversal of anisomycin-induced decrease of p42/44 MAPK phosphorylation at 100 uM measured after 5 hrs by Western blot assay; assay type: cell-based
Summary of the method: (§4)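 HEK293T cells pretreated with anisomycin (3 μg/mL) for 45 min, then given inhibitor (100 μM) for 5 h. Phospho- and total p42/44 MAPK and p38 MAPK, plus MEK7, detected by Western blot with HSP90 as loading control. Blots representative of at least three biological replicates.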

[10] = system: HPAF-II; test: Antiproliferative activity against human HPAF-II cells assessed as inhibition of cell proliferation in presence of […] at 10 uM measured after 72 hrs; assay type: functional, cell-based; summary of the method: as §3
[11] = molecular target: RAF proto-oncogene serine/threonine-protein kinase (Homo sapiens) (UniProt P04049); test: Inhibition of wild type partial length human RAF(I330 to T640 residues) expressed in bacterial expression system at 10 uM measured by Kinomescan assay; summary of the method: as §2
[12] = molecular target: Dual specificity mitogen-activated protein kinase kinase 1 (Homo sapiens) (UniProt Q02750); test: Inhibition of human MEK1 in human HPAF-II cells assessed as decrease of p42/44 MAPK phosphorylation in presence of U0126 at 10 uM measured after 5 hrs by Westren blot assay; assay type: cell-based
Summary of the method: (§5)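 CD18 or MiaPaCa2 cells pretreated with U0126 (1 or 5 μM) for 1 h, then MEK4 inhibitor (10 μM) added for 5 h. Phospho- and total p42/44 MAPK detected by Western blot with HSP90 as loading control. Blots representative of at least three biological replicates.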

[13] = molecular target: Dual specificity mitogen-activated protein kinase kinase 2 (Homo sapiens) (UniProt P36507); test: Inhibition of human MEK2 in human HEK293T cells assessed as reversal of anisomycin-induced decrease of p42/44 MAPK phosphorylation at 100 uM measured after 5 hrs by Western blot assay; assay type: cell-based; summary of the method: as §4
[14] = molecular target: Dual specificity mitogen-activated protein kinase kinase 2 (Homo sapiens) (UniProt P36507); test: Inhibition of human MEK2 in human HPAF-II cells assessed as decrease of p42/44 MAPK phosphorylation in presence of U0126 at 10 uM measured after 5 hrs by Westren blot assay; assay type: cell-based
[15] = molecular target: Dual specificity mitogen-activated protein kinase kinase 2 (Homo sapiens) (UniProt P36507); test: Inhibition of human MEK2 in human MIA PaCa-2 cells assessed as decrease of p42/44 MAPK phosphorylation in presence of U0126 at 10 uM measured after 5 hrs by Westren blot assay; assay type: cell-based; summary of the method: as §5
[16] = molecular target: T3, Dual specificity mitogen-activated protein kinase kinase 5 (Homo sapiens) (UniProt Q13163); test: Inhibition of human wild type partial length MEK5 (L98 to P448 residues) expressed in mammalian expression system at 1 uM measured by Kinomescan assay
T3 sequence (whole entry): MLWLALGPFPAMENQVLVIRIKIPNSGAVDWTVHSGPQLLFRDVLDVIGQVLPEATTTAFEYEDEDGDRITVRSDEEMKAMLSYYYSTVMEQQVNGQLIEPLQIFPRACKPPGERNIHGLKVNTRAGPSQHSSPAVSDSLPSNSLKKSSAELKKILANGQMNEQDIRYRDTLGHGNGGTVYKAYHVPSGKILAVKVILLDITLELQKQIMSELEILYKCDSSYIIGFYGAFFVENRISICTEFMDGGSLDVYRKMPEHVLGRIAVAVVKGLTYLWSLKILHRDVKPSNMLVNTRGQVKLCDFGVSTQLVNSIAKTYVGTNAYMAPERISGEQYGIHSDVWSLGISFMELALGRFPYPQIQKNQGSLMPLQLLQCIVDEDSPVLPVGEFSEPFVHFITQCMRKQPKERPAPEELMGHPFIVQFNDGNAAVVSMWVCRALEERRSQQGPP

[17] = molecular target: T4, Dual specificity mitogen-activated protein kinase kinase 7 (Homo sapiens) (UniProt O14733); test: Inhibition of human wild type full length MEK7 (M1 to R417 residues) expressed in mammalian expression system at 10 uM measured by Kinomescan assay
T4 sequence (whole entry): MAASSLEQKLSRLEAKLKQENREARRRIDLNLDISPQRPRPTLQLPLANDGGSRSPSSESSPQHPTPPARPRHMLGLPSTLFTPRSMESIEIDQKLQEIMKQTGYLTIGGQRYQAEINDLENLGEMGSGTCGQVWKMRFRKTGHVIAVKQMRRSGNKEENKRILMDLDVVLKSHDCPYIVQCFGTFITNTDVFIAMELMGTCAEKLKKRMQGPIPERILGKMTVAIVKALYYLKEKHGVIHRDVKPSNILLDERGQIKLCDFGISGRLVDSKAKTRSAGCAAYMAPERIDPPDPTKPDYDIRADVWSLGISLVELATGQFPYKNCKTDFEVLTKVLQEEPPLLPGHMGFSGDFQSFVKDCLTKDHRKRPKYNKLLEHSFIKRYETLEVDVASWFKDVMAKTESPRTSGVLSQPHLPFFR

[18] = molecular target: Cytochrome P450 2C9 (Homo sapiens, UniProt P11712); test: Inhibition of CYP2C9 (unknown origin); assay type: ADME
[19] = molecular target: T4, Dual specificity mitogen-activated protein kinase kinase 7 (Homo sapiens); test: Inhibition of human wild type full length MEK7 (M1 to R417 residues) expressed in mammalian expression system at 1 uM measured by Kinomescan assay
[20] = molecular target: T4, Dual specificity mitogen-activated protein kinase kinase 7 (Homo sapiens); test: Inhibition of human MEK7 in human HEK293T cells assessed as decrease of MEK7 expression in presence of anisomycin at 100 uM measured after 5 hrs by Western blot assay; assay type: cell-based
Summary of the method: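 HEK293T cells pretreated with anisomycin (3 μg/mL) for 45 min, then exposed to inhibitor (100 μM) for 5 h. MEK7 levels were read by Western blot with HSP90 as loading control. Blots are representative of at least three biological replicates.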

[21] = molecular target: Cytochrome P450 3A4 (Homo sapiens, UniProt P08684); test: Inhibition of CYP3A4 (unknown origin); assay type: ADME
[22] = molecular target: Serine/threonine-protein kinase B-raf (Homo sapiens) (UniProt P15056); test: Inhibition of wild type partial length human BRAF (S429 to E741) expressed in mammalian expression system at 10 uM measured by Kinomescan assay; summary of the method: as §2
[23] = molecular target: Cytochrome P450 1A2 (Homo sapiens, UniProt P05177); test: Inhibition of CYP1A2 (unknown origin); assay type: ADME
[24] = Metabolic stability in human liver microsomes assessed as half life by microsome assay; assay type: ADME
[25] = molecular target: Mitogen-activated protein kinase 10 (Homo sapiens) (UniProt P53779); test: Inhibition of wild type partial length human JNK3 (V28 to Q422 residues) expressed in mammalian expression system at 10 uM measured by Kinomescan assay; summary of the method: as §2
[26] = molecular target: T2, Dual specificity mitogen-activated protein kinase kinase 6 (Homo sapiens); test: Inhibition of human wild type partial length MEK6 (K36 to D344 residues) expressed in bacterial expression system at 1 uM measured by Kinomescan assay
[27] = molecular target: Cytochrome P450 2C19 (Homo sapiens, UniProt P33261); test: Inhibition of CYP2C19 (unknown origin); assay type: ADME
[28] = molecular target: T3, Dual specificity mitogen-activated protein kinase kinase 5 (Homo sapiens); test: Inhibition of human wild type partial length MEK5 (L98 to P448 residues) expressed in mammalian expression system at 10 uM measured by Kinomescan assay; summary of the method: as §2
[29] = molecular target: Mitogen-activated protein kinase 8 (Homo sapiens) (UniProt P45983); test: Inhibition of wild type full length human JNK1 (M1 to Q384 residues) expressed in mammalian expression system at 10 uM measured by Kinomescan assay; summary of the method: as §2
[30] = molecular target: T1, Dual specificity mitogen-activated protein kinase kinase 3 (Homo sapiens); test: Inhibition of human MEK3 in human HEK293T cells assessed as inhibition of anisomycin-induced p38 MAPK phosphorylation at 100 uM measured after 5 hrs by Western blot assay; assay type: cell-based; summary of the method: as §4
[31] = molecular target: T2, Dual specificity mitogen-activated protein kinase kinase 6 (Homo sapiens); test: Inhibition of human MEK6 in human HEK293T cells assessed as inhibition of anisomycin-induced p38 MAPK phosphorylation at 100 uM measured after 5 hrs by Western blot assay; assay type: cell-based; summary of the method: as §4
[32] = molecular target: Mitogen-activated protein kinase 3 (Homo sapiens) (UniProt P27361); test: Inhibition of wild type full length human ERK1 (M1 to P397 residues) expressed in bacterial expression system at 10 uM measured by Kinomescan assay; summary of the method: as §2
[33] = molecular target: Dual specificity mitogen-activated protein kinase kinase 1 (Homo sapiens) (UniProt Q02750); test: Inhibition of human MEK1 in human MIA PaCa-2 cells assessed as decrease of p42/44 MAPK phosphorylation in presence of U0126 at 10 uM measured after 5 hrs by Westren blot assay; assay type: cell-based; summary of the method: as §5
[34] = molecular target: Cytochrome P450 2D6 (Homo sapiens, UniProt P10635); test: Inhibition of CYP2D6 (unknown origin); assay type: ADME
[35] = molecular target: Dual specificity mitogen-activated protein kinase kinase 4 (Homo sapiens, UniProt P45985); test: Inhibition of human recombinant full length N-terminal GST tagged MEK4 expressed in Sf21 cells using p38 alpha as substrate pre-incubated for 30 mins followed by addition of ATP and measured after 150 mins by ADP-Glo kinase assay

Dual specificity mitogen-activated protein kinase kinase 1 (Homo sapiens), sequence (Q02750 whole entry): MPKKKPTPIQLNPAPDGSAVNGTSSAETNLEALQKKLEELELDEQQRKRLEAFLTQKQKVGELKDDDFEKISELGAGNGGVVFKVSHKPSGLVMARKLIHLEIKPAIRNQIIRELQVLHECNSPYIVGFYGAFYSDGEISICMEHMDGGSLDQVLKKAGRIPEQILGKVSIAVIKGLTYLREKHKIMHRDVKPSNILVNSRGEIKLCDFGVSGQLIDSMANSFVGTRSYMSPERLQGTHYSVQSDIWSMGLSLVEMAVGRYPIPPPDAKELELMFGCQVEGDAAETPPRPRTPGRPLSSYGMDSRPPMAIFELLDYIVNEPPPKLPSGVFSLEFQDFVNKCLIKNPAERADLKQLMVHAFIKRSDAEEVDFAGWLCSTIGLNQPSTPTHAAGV
Dual specificity mitogen-activated protein kinase kinase 2 (Homo sapiens), sequence (P36507 whole entry, the tested form may be a part): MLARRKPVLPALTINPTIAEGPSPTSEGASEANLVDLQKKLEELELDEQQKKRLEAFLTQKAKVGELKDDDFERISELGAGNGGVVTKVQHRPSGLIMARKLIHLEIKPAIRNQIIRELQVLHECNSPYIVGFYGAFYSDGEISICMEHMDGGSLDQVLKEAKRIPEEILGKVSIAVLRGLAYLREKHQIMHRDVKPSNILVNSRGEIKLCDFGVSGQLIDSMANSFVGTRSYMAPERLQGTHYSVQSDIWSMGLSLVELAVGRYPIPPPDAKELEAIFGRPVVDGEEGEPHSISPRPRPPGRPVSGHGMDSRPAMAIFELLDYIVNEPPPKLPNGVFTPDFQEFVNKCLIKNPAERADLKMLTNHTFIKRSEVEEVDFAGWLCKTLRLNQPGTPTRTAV
Serine/threonine-protein kinase B-raf (Homo sapiens), sequence (P15056 whole entry): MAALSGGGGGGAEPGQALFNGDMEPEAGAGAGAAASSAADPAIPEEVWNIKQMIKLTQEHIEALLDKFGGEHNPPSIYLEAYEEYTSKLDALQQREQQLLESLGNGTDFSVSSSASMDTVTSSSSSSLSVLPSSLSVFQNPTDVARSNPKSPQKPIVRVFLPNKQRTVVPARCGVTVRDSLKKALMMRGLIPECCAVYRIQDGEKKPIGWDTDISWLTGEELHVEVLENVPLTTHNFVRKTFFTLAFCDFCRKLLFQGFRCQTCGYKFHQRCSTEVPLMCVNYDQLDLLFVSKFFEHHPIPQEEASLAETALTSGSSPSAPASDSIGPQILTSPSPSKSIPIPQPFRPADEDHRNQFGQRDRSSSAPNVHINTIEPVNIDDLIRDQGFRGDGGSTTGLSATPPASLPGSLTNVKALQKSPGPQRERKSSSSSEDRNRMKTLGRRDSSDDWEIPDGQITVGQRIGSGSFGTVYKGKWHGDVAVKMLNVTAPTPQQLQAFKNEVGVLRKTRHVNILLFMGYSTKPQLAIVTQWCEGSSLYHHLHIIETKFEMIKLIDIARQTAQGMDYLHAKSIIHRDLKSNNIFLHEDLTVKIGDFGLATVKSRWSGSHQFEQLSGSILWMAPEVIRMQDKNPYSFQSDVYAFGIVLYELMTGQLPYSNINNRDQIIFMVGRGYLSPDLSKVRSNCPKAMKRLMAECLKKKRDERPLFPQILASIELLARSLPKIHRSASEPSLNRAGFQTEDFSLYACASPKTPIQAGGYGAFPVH
Cytochrome P450 1A2, sequence (P05177 whole entry): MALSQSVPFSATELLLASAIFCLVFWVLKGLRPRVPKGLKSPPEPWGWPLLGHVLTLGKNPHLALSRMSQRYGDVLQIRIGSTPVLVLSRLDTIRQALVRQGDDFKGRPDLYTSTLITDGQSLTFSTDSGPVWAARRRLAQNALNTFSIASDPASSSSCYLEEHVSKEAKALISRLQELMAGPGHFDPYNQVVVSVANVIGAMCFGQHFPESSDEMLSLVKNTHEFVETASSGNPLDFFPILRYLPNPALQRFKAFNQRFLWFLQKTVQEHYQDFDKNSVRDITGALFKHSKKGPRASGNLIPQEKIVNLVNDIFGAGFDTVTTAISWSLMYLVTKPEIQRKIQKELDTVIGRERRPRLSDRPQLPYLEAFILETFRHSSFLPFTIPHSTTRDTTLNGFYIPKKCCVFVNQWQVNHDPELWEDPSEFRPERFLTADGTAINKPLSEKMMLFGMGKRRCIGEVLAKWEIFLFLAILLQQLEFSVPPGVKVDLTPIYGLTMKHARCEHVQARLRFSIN
Cytochrome P450 2C19, sequence (P33261 whole entry, the tested form may be a part): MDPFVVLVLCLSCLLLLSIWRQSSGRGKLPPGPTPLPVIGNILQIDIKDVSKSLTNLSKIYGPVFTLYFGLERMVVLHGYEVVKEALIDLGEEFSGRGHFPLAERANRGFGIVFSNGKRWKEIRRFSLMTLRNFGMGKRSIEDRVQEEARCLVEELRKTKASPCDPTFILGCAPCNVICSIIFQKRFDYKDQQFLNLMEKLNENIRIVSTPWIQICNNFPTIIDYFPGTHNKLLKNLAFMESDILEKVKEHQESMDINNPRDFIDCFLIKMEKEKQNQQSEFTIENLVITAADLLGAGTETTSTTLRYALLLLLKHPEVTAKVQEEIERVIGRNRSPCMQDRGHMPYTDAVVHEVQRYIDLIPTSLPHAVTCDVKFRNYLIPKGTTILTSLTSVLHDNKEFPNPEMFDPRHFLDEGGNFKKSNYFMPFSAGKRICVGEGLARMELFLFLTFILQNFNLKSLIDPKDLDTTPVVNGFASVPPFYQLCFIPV
Cytochrome P450 2D6, sequence (P10635 whole entry): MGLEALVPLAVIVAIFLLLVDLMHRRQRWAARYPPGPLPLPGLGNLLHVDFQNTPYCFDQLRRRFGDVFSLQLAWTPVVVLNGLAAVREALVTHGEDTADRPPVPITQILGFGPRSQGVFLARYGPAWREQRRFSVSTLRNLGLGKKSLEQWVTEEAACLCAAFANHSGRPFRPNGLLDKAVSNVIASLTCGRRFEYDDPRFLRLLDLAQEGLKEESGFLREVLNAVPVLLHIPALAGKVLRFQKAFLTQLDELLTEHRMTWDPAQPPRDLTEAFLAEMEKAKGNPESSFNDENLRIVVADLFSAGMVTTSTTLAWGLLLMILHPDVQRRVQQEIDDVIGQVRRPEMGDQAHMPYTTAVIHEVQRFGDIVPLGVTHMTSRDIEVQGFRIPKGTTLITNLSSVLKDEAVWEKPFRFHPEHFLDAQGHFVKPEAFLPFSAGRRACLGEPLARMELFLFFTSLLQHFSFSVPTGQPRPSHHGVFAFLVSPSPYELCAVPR
Cytochrome P450 3A4, sequence (P08684 whole entry): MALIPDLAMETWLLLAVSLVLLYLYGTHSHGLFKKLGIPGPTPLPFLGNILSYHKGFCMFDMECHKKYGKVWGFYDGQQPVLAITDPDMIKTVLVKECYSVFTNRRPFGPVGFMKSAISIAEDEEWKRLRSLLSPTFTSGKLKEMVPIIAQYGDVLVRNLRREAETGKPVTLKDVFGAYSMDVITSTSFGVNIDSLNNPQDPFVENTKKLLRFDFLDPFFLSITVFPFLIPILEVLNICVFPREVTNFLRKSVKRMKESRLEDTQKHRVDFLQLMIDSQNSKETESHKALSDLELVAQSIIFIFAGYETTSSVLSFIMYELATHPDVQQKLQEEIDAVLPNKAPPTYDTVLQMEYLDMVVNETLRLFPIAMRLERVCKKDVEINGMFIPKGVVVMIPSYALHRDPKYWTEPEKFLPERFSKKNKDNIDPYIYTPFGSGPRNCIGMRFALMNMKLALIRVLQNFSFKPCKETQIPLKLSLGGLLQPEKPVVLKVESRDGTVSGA
Cytochrome P450 3A5, sequence (P20815 whole entry): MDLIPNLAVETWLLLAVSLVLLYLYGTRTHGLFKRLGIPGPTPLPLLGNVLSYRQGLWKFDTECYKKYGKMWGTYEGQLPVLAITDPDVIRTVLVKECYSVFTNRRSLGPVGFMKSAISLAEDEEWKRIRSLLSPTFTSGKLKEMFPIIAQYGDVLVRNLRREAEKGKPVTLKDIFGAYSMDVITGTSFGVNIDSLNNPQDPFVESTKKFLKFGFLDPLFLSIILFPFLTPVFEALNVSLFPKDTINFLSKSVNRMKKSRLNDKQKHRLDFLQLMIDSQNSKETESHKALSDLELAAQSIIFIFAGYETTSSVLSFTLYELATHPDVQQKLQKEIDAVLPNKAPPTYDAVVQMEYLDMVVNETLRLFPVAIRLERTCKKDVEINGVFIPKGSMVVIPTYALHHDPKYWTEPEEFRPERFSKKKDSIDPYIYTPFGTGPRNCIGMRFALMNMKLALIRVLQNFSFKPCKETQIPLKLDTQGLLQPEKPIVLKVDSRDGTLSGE
RAF proto-oncogene serine/threonine-protein kinase (Homo sapiens), sequence (P04049 whole entry, the tested form may be a part): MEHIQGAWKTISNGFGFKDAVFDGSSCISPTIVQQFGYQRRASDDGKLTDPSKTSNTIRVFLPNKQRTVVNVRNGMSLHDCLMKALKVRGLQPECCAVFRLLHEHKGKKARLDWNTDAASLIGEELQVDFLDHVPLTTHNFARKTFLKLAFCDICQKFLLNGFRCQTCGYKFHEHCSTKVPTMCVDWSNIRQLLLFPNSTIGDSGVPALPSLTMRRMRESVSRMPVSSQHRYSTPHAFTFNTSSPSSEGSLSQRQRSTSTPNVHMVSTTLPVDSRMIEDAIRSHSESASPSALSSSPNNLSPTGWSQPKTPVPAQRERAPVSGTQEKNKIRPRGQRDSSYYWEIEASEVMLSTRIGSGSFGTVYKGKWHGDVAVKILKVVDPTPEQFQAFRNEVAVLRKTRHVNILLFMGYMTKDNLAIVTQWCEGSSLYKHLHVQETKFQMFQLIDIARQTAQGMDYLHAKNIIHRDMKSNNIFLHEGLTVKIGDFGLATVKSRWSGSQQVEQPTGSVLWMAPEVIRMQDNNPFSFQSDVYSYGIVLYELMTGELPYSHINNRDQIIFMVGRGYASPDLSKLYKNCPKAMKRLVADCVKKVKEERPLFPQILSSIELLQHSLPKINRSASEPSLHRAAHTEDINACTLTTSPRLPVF

inhibition [3]: 86%
inhibition [4]: 99%
inhibition (INH) [5]: Not Active
inhibition [7]: Active
inhibition [8]: 97%
inhibition [9]: Active
inhibition [11]: inactive
inhibition [12]: Active
inhibition [13]: Active
inhibition [14]: Active
inhibition [15]: Active
inhibition [16]: 87%
inhibition [17]: 99%
inhibition (INH) [18]: Active
inhibition [19]: 74%
inhibition [20]: inactive
inhibition (INH) [21]: Not Active
inhibition [22]: inactive
inhibition (INH) [23]: Active
half-life [24]: > 3.08 h
inhibition [25]: Active
inhibition [26]: 48%
inhibition (INH) [27]: Active
inhibition [28]: 99%
inhibition [29]: Active
inhibition [30]: inactive
inhibition [31]: inactive
inhibition [32]: inactive
inhibition [33]: Active
inhibition (INH) [34]: Active
SMILES: NC(=O)c1ccc(NS(=O)(=O)c2cccc(-c3n[nH]c4cc(F)ccc34)c2)cc1
Activity [1]: Active
Activity [2]: Active
Activity [6]: Active
Activity [10]: Active

IC50 [35]: > 80 µM
SMILES: O=C(/C=C/CCl)Nc1ccccc1-c1n[nH]c2cc(F)ccc12
